Columns and labels:
[1] = system: Rattus norvegicus; test: Antihypertensive activity in […] rat model assessed as increase in diuresis at 25 mg/kg, po qd measured on day 1 post dose relative to control; type: functional
Method in brief: (§1)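 Spontaneously hypertensive rats dosed orally once daily for 3 days at 3, 10 and 30 mg/kg (reference diuretic at 25 mg/kg); 24 h urine output on day 1 expressed as fold increase over vehicle-treated rats; n = 5 per group.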

[2] = system: Rattus norvegicus; test: Antihypertensive activity in […] rat model assessed as increase in diuresis at 30 mg/kg, po qd measured on day 1 post dose relative to control; type: functional; method in brief: as §1
[3] = system: Rattus norvegicus; test: Antihypertensive activity in […] rat model assessed as change in systolic blood pressure at 30 mg/kg, po administered qd measured on day 3; type: functional
Method in brief: (§2)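 Spontaneously hypertensive rats were dosed orally once daily for 3 days. Systolic blood pressure change was read on day 3 relative to vehicle, with n = 5 per group.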

[4] = Unbound fraction in rhesus monkey plasma; type: ADME, cell-free, Macaca mulatta
[5] = Stability in rhesus monkey microsomes assessed as compound remaining at 45 mins; type: ADME, Macaca mulatta, Microsome; conditions: read-out: Stability
[6] = Dose normalized AUC in rhesus monkey at 2 mg/kg, po administered qd; type: ADME, organism-based, Macaca mulatta; conditions: in vivo
[7] = target: Cytochrome P450 3A4 (Homo sapiens, UniProt P08684); test: Inhibition of CYP3A4 (unknown origin); type: ADME
Cytochrome P450 3A4, sequence (P08684 whole entry): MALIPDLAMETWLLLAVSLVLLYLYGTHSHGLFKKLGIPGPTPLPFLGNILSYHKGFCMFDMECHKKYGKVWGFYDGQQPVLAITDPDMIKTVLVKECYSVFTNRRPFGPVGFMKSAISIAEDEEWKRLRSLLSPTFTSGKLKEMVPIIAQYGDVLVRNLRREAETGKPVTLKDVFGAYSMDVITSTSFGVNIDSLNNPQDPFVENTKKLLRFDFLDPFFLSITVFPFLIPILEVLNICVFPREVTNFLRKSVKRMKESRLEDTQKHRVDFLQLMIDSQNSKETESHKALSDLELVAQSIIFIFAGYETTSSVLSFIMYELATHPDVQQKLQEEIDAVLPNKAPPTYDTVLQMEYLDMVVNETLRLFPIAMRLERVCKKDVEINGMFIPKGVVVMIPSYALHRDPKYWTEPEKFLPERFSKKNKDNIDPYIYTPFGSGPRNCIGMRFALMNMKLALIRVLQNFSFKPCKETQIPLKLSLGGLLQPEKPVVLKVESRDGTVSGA

[8] = target: T1, Inward rectifier potassium channel 13 (Homo sapiens, UniProt O60928); test: Inhibition of Kir7.1 (unknown origin)
T1 sequence (O60928 whole entry): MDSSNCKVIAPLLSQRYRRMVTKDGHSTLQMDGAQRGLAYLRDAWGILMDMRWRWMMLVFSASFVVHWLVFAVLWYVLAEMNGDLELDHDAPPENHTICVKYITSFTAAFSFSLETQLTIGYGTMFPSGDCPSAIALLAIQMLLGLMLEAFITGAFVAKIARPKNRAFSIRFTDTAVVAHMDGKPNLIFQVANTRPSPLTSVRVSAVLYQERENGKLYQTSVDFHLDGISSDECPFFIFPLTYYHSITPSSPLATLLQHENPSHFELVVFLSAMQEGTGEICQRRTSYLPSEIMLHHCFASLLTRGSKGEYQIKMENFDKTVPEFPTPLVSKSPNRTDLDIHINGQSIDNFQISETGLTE

[9] = Oral bioavailability in Sprague-Dawley rat at 2 mg/kg; type: ADME, organism-based; conditions: in vivo
[10] = target: T2, Inward rectifier potassium channel 2 (Homo sapiens, UniProt P63252); test: Inhibition of Kir2.1 (unknown origin)
T2 sequence (P63252 whole entry): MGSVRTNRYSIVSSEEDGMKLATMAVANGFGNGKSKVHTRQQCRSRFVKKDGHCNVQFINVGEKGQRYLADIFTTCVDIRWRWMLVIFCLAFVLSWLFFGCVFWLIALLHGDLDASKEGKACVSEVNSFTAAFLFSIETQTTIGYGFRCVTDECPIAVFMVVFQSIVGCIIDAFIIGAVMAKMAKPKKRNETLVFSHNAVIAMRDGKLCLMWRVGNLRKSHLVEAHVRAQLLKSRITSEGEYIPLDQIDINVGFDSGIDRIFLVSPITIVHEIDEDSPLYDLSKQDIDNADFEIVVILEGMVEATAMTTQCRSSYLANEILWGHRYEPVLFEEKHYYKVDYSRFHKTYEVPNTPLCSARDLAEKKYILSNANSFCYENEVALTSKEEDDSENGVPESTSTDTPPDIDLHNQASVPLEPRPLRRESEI

[11] = target: Cytochrome P450 2C9 (Homo sapiens, UniProt P11712); test: Inhibition of CYP2C9 (unknown origin); type: ADME
Cytochrome P450 2C9, sequence (P11712 whole entry): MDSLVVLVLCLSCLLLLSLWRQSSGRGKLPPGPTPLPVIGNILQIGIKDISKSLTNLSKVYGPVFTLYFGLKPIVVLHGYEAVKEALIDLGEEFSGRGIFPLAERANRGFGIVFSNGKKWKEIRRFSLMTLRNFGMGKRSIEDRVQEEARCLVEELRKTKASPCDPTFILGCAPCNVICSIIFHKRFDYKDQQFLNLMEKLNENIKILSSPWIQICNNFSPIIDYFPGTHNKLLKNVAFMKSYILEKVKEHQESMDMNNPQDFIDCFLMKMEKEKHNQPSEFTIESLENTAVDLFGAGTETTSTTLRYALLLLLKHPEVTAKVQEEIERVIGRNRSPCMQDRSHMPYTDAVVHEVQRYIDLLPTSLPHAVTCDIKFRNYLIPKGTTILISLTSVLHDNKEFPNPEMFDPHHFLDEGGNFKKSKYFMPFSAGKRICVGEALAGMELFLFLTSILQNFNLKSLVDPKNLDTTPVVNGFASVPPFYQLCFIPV

[12] = target: T3, Somatostatin receptor type 2 (Homo sapiens, UniProt P30874); test: Inhibition of Somatostatin receptor type 2 (unknown origin) at 10 uM by radioligand binding assay relative to control
T3 sequence (P30874 whole entry): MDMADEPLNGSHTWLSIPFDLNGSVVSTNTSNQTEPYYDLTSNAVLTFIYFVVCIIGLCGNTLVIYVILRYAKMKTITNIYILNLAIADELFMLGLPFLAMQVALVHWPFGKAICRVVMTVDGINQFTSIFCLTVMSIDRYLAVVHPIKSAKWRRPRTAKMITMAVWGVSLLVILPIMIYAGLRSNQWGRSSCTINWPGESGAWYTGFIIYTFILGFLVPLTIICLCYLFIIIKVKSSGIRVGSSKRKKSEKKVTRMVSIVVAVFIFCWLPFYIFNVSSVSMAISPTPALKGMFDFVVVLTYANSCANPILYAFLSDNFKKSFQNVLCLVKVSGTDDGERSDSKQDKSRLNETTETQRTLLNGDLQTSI
Method in brief: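 Run within a 115-assay off-target panel of enzyme and radioligand binding assays. Inhibition of somatostatin sst2 ligand binding was recorded at a single concentration of 10 μM.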

[13] = target: T4, ATP-sensitive inward rectifier potassium channel 1 (Homo sapiens, UniProt P48048); test: Inhibition of human ROMK expressed in CHO cells after 6 mins at -70 mV holding potential by electrophysiology method; type: cell-based
T4 sequence (P48048 whole entry): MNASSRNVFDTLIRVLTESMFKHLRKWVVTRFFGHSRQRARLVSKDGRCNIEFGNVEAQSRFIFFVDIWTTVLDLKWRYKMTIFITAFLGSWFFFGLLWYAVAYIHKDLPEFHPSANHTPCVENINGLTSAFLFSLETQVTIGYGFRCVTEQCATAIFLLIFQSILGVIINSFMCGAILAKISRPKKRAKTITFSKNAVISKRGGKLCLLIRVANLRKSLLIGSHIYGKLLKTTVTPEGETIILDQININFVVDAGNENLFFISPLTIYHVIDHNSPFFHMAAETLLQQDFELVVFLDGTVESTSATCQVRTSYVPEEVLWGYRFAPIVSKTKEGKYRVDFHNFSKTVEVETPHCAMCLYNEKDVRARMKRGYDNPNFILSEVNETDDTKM

[14] = Unbound fraction in rat plasma; type: ADME, cell-free
[15] = Stability in rat microsomes assessed as compound remaining at 45 mins; type: ADME, Microsome; conditions: read-out: Stability
[16] = Stability in human microsomes assessed as compound remaining at 45 mins; type: ADME, Microsome; conditions: read-out: Stability
[17] = Dose normalized AUC in Sprague-Dawley rat at 2 mg/kg, po; type: ADME, organism-based; conditions: in vivo
[18] = Stability in dog microsomes assessed as compound remaining at 45 mins; type: ADME, Canis lupus familiaris, Microsome; conditions: read-out: Stability
[19] = Half life in Sprague-Dawley rat at 1 mg/kg, iv or 2 mg/kg, po; type: ADME, organism-based; conditions: in vivo
[20] = target: Cytochrome P450 2D6 (Homo sapiens, UniProt P10635); test: Inhibition of CYP2D6 (unknown origin); type: ADME
Cytochrome P450 2D6, sequence (P10635 whole entry): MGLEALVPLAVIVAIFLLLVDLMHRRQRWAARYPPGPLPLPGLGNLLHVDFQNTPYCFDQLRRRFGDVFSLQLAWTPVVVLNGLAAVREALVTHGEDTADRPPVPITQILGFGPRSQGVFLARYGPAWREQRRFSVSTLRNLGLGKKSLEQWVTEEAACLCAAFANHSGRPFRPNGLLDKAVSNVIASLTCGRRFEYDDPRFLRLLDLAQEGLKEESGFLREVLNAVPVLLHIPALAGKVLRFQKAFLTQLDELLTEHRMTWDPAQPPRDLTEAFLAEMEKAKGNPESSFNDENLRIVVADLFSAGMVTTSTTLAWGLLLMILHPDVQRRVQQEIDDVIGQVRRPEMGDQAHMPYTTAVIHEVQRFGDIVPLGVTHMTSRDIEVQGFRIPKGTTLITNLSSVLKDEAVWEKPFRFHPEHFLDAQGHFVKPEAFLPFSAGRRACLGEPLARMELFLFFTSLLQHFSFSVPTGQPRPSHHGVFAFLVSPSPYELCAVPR

[21] = Maximum free plasma concentration in iv dosed anesthetized cardiovascular guinea pig model; type: ADME, organism-based, Cavia porcellus; conditions: in vivo
Method in brief: (§3)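 Anesthetized guinea pig cardiovascular model, n = 3. The compound was given by IV infusion while the QTc interval was monitored. Unbound plasma concentration was taken as the maximal average peak value.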

[22] = Unbound fraction in human plasma; type: ADME, cell-free
[23] = Cardiotoxicity in anesthetized cardiovascular guinea pig model assessed as change in QTc interval administered as iv infusion; type: toxicity, organism-based, Cavia porcellus, Heart; conditions: in vivo; method in brief: as §3
[24] = Oral bioavailability in Beagle dog at 2 mg/kg administered qd; type: ADME, organism-based, Canis lupus familiaris; conditions: in vivo
[25] = system: Rattus norvegicus; test: Antihypertensive activity in […] rat model assessed as change in systolic blood pressure at 25 mg/kg, po administered qd measured on day 3; type: functional; method in brief: as §2
[26] = target: Sodium channel protein type 5 subunit alpha (Homo sapiens, UniProt Q14524); test: Inhibition of Nav1.5 (unknown origin)
Sodium channel protein type 5 subunit alpha, sequence (Q14524 whole entry): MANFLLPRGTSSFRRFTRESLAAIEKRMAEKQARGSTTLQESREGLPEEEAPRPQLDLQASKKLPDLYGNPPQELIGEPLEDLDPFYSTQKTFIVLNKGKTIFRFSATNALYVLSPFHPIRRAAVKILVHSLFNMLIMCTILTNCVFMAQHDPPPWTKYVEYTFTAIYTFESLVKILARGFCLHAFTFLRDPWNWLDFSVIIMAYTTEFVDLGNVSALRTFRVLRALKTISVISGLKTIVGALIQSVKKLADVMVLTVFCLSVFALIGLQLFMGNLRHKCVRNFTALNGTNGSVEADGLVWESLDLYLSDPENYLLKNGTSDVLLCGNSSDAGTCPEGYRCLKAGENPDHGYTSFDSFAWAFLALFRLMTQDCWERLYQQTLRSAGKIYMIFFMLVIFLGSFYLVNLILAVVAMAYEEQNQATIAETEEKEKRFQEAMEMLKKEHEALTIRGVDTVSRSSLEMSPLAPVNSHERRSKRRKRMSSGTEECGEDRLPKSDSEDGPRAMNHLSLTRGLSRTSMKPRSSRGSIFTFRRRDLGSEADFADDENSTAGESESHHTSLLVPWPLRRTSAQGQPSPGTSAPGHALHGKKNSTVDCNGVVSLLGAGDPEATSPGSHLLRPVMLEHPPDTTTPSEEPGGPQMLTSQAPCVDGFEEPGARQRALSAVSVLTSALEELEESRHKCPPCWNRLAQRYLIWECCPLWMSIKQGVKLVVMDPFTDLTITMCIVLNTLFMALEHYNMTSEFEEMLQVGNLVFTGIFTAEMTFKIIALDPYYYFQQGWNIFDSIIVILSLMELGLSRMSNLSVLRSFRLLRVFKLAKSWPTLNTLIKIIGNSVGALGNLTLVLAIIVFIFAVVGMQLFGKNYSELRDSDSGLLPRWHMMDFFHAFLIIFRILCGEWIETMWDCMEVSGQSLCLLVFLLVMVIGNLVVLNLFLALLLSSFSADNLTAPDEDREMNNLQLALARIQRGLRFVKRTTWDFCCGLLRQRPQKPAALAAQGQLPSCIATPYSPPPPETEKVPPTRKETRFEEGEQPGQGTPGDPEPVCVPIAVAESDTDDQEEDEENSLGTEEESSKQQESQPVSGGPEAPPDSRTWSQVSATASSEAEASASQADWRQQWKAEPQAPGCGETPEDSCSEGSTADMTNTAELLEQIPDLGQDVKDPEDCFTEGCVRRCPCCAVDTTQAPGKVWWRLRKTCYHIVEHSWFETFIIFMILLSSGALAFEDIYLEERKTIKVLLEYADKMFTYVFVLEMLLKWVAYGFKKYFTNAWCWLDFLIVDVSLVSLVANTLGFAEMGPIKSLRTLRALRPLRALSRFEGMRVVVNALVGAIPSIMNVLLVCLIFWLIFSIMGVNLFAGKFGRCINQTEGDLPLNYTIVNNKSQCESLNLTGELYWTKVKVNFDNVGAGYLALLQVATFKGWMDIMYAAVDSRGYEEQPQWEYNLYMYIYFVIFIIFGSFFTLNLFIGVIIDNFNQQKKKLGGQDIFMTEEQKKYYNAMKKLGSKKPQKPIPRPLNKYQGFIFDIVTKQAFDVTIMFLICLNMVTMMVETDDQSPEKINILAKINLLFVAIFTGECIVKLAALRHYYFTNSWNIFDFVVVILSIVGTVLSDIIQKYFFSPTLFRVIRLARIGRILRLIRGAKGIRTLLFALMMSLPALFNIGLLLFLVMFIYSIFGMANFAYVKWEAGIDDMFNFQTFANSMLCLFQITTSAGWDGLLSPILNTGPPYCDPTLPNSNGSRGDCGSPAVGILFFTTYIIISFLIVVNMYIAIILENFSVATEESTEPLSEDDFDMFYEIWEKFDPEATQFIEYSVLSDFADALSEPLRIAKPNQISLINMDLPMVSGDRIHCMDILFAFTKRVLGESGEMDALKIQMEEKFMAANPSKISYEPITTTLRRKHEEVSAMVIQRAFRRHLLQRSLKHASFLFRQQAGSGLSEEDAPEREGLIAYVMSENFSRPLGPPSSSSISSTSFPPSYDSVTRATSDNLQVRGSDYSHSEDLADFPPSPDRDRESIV

[27] = Oral bioavailability in rhesus monkey at 2 mg/kg, qd; type: ADME, organism-based, Macaca mulatta; conditions: in vivo
[28] = Unbound fraction in dog plasma; type: ADME, cell-free, Canis lupus familiaris
[29] = system: Rattus norvegicus; test: Antihypertensive activity in […] rat model assessed as increase in diuresis at 3 mg/kg, po qd measured on day 1 post dose relative to control; type: functional; method in brief: as §1
[30] = Apparent permeability in pig LLC-PK1 cells; type: ADME, cell-based, Sus scrofa
[31] = target: Voltage-gated inwardly rectifying potassium channel KCNH2 (Homo sapiens, UniProt Q12809); test: Inhibition of human ERG by electrophysiology method
Voltage-gated inwardly rectifying potassium channel KCNH2, sequence (Q12809 whole entry): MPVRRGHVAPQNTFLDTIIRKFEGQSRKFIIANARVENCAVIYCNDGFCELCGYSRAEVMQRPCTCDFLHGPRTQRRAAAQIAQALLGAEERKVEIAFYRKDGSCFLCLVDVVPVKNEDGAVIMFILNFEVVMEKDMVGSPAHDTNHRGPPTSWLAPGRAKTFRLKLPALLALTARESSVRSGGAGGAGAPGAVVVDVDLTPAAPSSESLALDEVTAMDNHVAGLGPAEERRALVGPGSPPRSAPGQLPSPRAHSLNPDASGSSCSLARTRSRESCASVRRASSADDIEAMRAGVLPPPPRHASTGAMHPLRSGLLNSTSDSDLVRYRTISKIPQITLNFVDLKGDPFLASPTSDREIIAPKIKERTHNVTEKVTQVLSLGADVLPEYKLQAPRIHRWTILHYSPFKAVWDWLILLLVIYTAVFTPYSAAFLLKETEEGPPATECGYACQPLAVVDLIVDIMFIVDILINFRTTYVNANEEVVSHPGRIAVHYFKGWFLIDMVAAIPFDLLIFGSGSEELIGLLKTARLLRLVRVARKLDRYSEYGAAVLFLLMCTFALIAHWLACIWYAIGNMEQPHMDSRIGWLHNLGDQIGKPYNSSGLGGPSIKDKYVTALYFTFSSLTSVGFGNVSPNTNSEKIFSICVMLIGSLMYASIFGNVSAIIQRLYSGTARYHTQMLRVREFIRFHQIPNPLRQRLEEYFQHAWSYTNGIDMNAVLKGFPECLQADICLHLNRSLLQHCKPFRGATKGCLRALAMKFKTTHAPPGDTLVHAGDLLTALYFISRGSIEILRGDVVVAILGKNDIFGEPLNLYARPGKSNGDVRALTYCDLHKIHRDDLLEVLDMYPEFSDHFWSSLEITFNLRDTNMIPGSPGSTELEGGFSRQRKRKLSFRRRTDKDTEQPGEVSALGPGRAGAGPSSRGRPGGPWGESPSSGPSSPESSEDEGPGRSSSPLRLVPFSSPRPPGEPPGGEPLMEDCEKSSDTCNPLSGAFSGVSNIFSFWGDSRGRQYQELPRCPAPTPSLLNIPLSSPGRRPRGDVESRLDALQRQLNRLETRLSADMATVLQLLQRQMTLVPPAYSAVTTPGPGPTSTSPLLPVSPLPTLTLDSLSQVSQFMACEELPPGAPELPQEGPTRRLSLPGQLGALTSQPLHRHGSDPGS

[32] = target: T3, Somatostatin receptor type 2; test: Inhibition of Somatostatin receptor type 2 (unknown origin) by radioligand binding assay

For Cc1c([C@@H]2CN3CCN(C(=O)Cc4ccc(-n5cnnn5)cn4)C[C@H]3CO2)ccc(F)c1C#N, the “fold change (FC)” value [1] was 1.05, the “fold change (FC)” value [2] was 1.8 and the Activity [3] was -16 mmHg. It also gave a fraction unbound [4] of 0.6, a remaining at 0.75 h [5] of 72% and an AUC/dose [6] of 6 µM·kg·h/mg. The IC50 [7] was over 50 µM, the IC50 [8] was over 100 µM and the bioavailability [9] was 46%. For the same compound, the IC50 [10] was over 100 µM, the IC50 [11] was over 50 µM and the inhibition [12] was over 50%. The IC50 [13] was 0.073 µM, the fraction unbound [14] was 0.48 and the remaining at 0.75 h [15] was 85%. For the same compound, the remaining at 0.75 h [16] was 89%, the AUC/dose [17] was 0.79 µM·kg·h/mg and the remaining at 0.75 h [18] was 82%. For the same compound, the half-life [19] was 1.5 h, the IC50 [20] was over 50 µM and the “Cp(f)max” value [21] was 83 µM. For the same compound, the fraction unbound [22] was 0.58, the Activity [23] was “Non-Toxic” and the bioavailability [24] was 100%. It also gave an Activity [25] of -12 mmHg, an IC50 [26] of over 30 µM and a bioavailability [27] of 67%. The fraction unbound [28] was 0.52, the “fold change (FC)” value [29] was 1.4 and the Papp [30] was “Permeable”. The IC50 [31] was 20.3 µM and the IC50 [32] was 4.1 µM.

— ChEMBL document CHEMBL3868612, “Discovery of a potent and selective ROMK inhibitor with improved pharmacokinetic properties based on an octahydropyrazino[2,1-c][1,4]oxazine scaffold” (Bioorg Med Chem Lett, 2016)
